Measurements published in ChEMBL document CHEMBL4007417, “Target Elucidation by Cocrystal Structures of NADH-Ubiquinone Oxidoreductase of Plasmodium falciparum (PfNDH2) with Small Molecule To Eliminate Drug-Resistant Malaria” (J Med Chem, 2017).
Active and inactive are the calls of the source. No cut-off for these calls is given here.

Experiments:
[1] = tested on: Plasmodium falciparum; experiment: Antimalarial activity against chloroquine/quinine-resistant asexual blood stage Plasmodium falciparum S35 after 72 hrs by SYBR green-based fluorometric analysis; assay type: functional; settings: S35, 72 h
How it was run: (§1)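 Mid-ring-stage cultures (~6-10 h post-invasion) at 1% parasitemia and 2% hematocrit, in triplicate. Twofold serial dilutions from a top concentration of 100 nM. Incubated 72 h at 37 °C under 5% CO2/5% O2/90% N2. Lysis buffer containing 5×SYBR Green I added, 20 min in the dark, fluorescence read at ex 485/em 538 nm. EC50 derived.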

[2] = tested on: Plasmodium falciparum; experiment: Antimalarial activity against sulfadoxine-pyrimethamine/mefloquine resistant asexual blood stage Plasmodium falciparum CP286 after 72 hrs by SYBR green-based fluorometric analysis; assay type: functional; settings: CP286, 72 h; how it was run: as §1
[3] = tested on: Plasmodium falciparum; experiment: Antimalarial activity against chloroquine/quinine/sulfadoxine-pyrimethamine/amodiaquine-resistant asexual blood stage Plasmodium falciparum PC26 after 72 hrs by SYBR green-based fluorometric analysis; assay type: functional; settings: PC26, 72 h; how it was run: as §1
[4] = tested on: Plasmodium falciparum; experiment: Antimalarial activity against multi drug-resistant asexual blood stage Plasmodium falciparum Fab9 after 72 hrs by SYBR green-based fluorometric analysis; assay type: functional; settings: Fab9, 72 h; how it was run: as §1
[5] = tested on: Plasmodium falciparum; experiment: Antimalarial activity against multi drug-resistant asexual blood stage Plasmodium falciparum D10 after 72 hrs by SYBR green-based fluorometric analysis; assay type: functional; settings: D10, 72 h; how it was run: as §1
[6] = tested on: Plasmodium falciparum; experiment: Antimalarial activity against dihydroartemisinin-resistant asexual blood stage Plasmodium falciparum 803 after 72 hrs by SYBR green-based fluorometric analysis; assay type: functional; settings: Plasmodium falciparum, 803, 72 h; how it was run: as §1
[7] = tested on: Plasmodium falciparum; experiment: Antimalarial activity against chloroquine-resistant asexual blood stage Plasmodium falciparum GB4 after 72 hrs by SYBR green-based fluorometric analysis; assay type: functional; settings: GB4, 72 h; how it was run: as §1
[8] = tested on: Plasmodium falciparum; experiment: Antimalarial activity against quinine-resistant asexual blood stage Plasmodium falciparum C2A after 72 hrs by SYBR green-based fluorometric analysis; assay type: functional; how it was run: as §1
[9] = tested on: Plasmodium falciparum; experiment: Antimalarial activity against […] asexual blood stage Plasmodium falciparum 3D7 after 72 hrs by SYBR green-based fluorometric analysis; assay type: functional; settings: 3D7, 72 h; how it was run: as §1
[10] = tested on: Plasmodium falciparum; experiment: Antimalarial activity against […] asexual blood stage Plasmodium falciparum 3D7 assessed as reduction in parasite recrudescence at 10 times EC50 for 72 hrs measured after 28 days post invasion by Giemsa staining-based light microscopic analysis; assay type: functional
How it was run: (§2)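 Parasite cultures exposed for 72 h to 10× EC50 of inhibitor. Drug then removed and cultures maintained for 28 days post treatment. Recrudescence monitored by microscopy.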

[11] = tested on: Plasmodium falciparum; experiment: Antimalarial activity against chloroquine/quinine/sulfadoxine-pyrimethamine/amodiaquine-resistant asexual blood stage Plasmodium falciparum Dd2 assessed as reduction in parasite recrudescence at 10 times EC50 for 72 hrs measured after 28 days post invasion by Giemsa staining-based light microscopic analysis; assay type: functional; how it was run: as §2
[12] = tested on: Plasmodium falciparum; experiment: Antimalarial activity against dihydroartemisinin-resistant asexual blood stage Plasmodium falciparum 803 assessed as reduction in parasite recrudescence at 10 times EC50 for 72 hrs measured after 28 days post invasion by Giemsa staining-based light microscopic analysis; assay type: functional; how it was run: as §2
[13] = tested on: Plasmodium falciparum; experiment: Antimalarial activity against Plasmodium falciparum 3D7 assessed as alteration of parasite morphology at 10 times EC50 dosed at ring stage […] by Giemsa staining-based light microscopic analysis; assay type: functional, organism-based
[14] = tested on: Plasmodium falciparum; experiment: Antimalarial activity against mid/late trophozoite stage of Plasmodium falciparum 3D7 assessed as reduction in parasitemia at 10 times EC50 administered at synchronized early ring stages and then removed from culture at 2 hrs intervals after 34 hrs paraiste invasion stage and measured till 40 hrs post invasion by SYBR green-based fluorometric analysis; assay type: functional; set-up: scale not given: the % may be the effect or the level left
How it was run: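 Synchronized early-ring P. falciparum 3D7 treated with about 10×EC50 compound. Compound removed at 2 h intervals starting at t=34 h (trophozoite), then parasites returned to compound-free medium. Maturation through a single ~48 h asexual cycle followed.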

[15] = tested on: HeLa; experiment: Cytotoxicity against human HeLa cells assessed as reduction in cell viability up to 2 uM after 48 hrs by MTT assay; assay type: cell-based
How it was run: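 HeLa cell viability measured by MTT assay with compound at concentrations up to 2 µM.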

[16] = tested on: Plasmodium yoelii; experiment: Antimalarial activity against Plasmodium yoelii YM infected in BALB/c mouse assessed as parasite growth inhibition at 5 mg/kg, sc administered QD for 4 days starting at 2 hrs post infection by Giemsa-staining based microscopic analysis; assay type: functional; settings: read-out: GI
How it was run: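 P. yoelii-infected mice, n=3 per group. Subcutaneous injection once daily for 4 days starting at 2 h post infection. Growth inhibition determined at 24 h post treatment by blood-smear microscopy. Cure time taken as the minimum period to cure all mice in the group.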

[17] = tested on: Plasmodium yoelii; experiment: Antimalarial activity against Plasmodium yoelii YM infected in BALB/c mouse assessed as mouse survival at 5 mg/kg, sc administered QD for 4 days starting at 2 hrs post infection by Giemsa-staining based microscopic analysis; assay type: functional
How it was run: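 Mice inoculated with 1×106 P. yoelii parasites, then dosed subcutaneously once daily for 4 days starting 2 h post infection. Parasitemia followed by microscopy of blood smears. Survival scored at 40 days post infection in groups of n=3 mice. DMSO-only controls.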

[18] = tested on: Plasmodium yoelii; experiment: Antimalarial activity against Plasmodium yoelii YM infected in BALB/c mouse assessed as parasite growth inhibition at 10 mg/kg, sc administered BID for 4 days starting at 96 hrs post infection, 8 hrs apart by Giemsa-staining based microscopic analysis; assay type: functional; settings: read-out: GI
How it was run: (§3)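 P. yoelii-infected mice, n=3 per group. Subcutaneous injection twice daily, 8 h apart, for 4 days starting at 96 h post infection. Growth inhibition read from blood smears at 24 h post treatment. Cure time taken as the minimum period to cure all mice in the group. DMSO controls included.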

[19] = tested on: Plasmodium yoelii; experiment: Antimalarial activity against Plasmodium yoelii YM infected in BALB/c mouse assessed as mouse survival at 10 mg/kg, sc administered BID for 4 days starting at 96 hrs post infection, 8 hrs apart by Giemsa-staining based microscopic analysis; assay type: functional
How it was run: (§4)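 Mice inoculated with 1×106 P. yoelii parasites. Subcutaneous dosing for 4 days starting 96 h post infection, given once daily or twice daily 8 h apart. Parasitemia followed on Giemsa-stained blood smears. Survival recorded at 40 days post infection; groups of n=3. DMSO-only mice served as untreated controls.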

[20] = tested on: Plasmodium yoelii; experiment: Antimalarial activity against Plasmodium yoelii YM infected in BALB/c mouse assessed as parasite growth inhibition at 30 mg/kg, sc administered BID for 4 days starting at 96 hrs post infection, 8 hrs apart by Giemsa-staining based microscopic analysis; assay type: functional; settings: read-out: GI; how it was run: as §3
[21] = tested on: Plasmodium yoelii; experiment: Antimalarial activity against Plasmodium yoelii YM infected in BALB/c mouse assessed as time duration for parasite cure at 30 mg/kg, sc administered BID for 4 days starting at 96 hrs post infection, 8 hrs apart by Giemsa-staining based microscopic analysis; assay type: functional; how it was run: as §3
[22] = tested on: Plasmodium yoelii; experiment: Antimalarial activity against Plasmodium yoelii YM infected in BALB/c mouse assessed as mouse survival at 30 mg/kg, sc administered BID for 4 days starting at 96 hrs post infection, 8 hrs apart by Giemsa-staining based microscopic analysis; assay type: functional; how it was run: as §4
[23] = tested on: Plasmodium yoelii; experiment: Antimalarial activity against Plasmodium yoelii YM infected in BALB/c mouse assessed as parasite growth inhibition at 90 mg/kg, sc administered BID for 4 days starting at 96 hrs post infection, 8 hrs apart by Giemsa-staining based microscopic analysis; assay type: functional; settings: read-out: GI; how it was run: as §3
[24] = tested on: Plasmodium yoelii; experiment: Antimalarial activity against Plasmodium yoelii YM infected in BALB/c mouse assessed as time duration for parasite cure at 90 mg/kg, sc administered BID for 4 days starting at 96 hrs post infection, 8 hrs apart by Giemsa-staining based microscopic analysis; assay type: functional; how it was run: as §3
[25] = tested on: Plasmodium yoelii; experiment: Antimalarial activity against Plasmodium yoelii YM infected in BALB/c mouse assessed as mouse survival at 90 mg/kg, sc administered BID for 4 days starting at 96 hrs post infection, 8 hrs apart by Giemsa-staining based microscopic analysis; assay type: functional; how it was run: as §4

Cc1c(-c2ccc(Cc3ccc(SC(F)(F)F)cc3)cc2)[nH]c2cccc(F)c2c1=O
EC50 [1]: 4.82 nM
EC50 [2]: 6.24 nM
EC50 [3]: 4.42 nM
EC50 [4]: 5.46 nM
EC50 [5]: 7.7 nM
EC50 [6]: 4.66 nM
EC50 [7]: 3.17 nM
EC50 [8]: 5.26 nM
EC50 [9]: 5.69 nM
Activity [10]: Active
Activity [11]: Active
Activity [12]: Active
Activity [13]: Active
Activity [14]: >=50%
Activity [15]: Non-Toxic
inhibition in vivo at 5 mg/kg [16]: 0%
survival at 5 mg/kg [17]: 0%
inhibition in vivo at 10 mg/kg [18]: 0%
survival at 10 mg/kg [19]: 0%
inhibition in vivo at 30 mg/kg [20]: 99.8%
Time [21]: 15 days
survival at 30 mg/kg [22]: 100%
inhibition in vivo at 90 mg/kg [23]: 100%
Time [24]: 14 days
survival at 90 mg/kg [25]: 100%

Cc1c(-c2ccc(Cc3ccc(OC(F)(F)F)cc3)cc2)[nH]c2cccc(F)c2c1=O
EC50 [1]: 5.48 nM
EC50 [2]: 9.58 nM
EC50 [3]: 5.92 nM
EC50 [4]: 6.25 nM
EC50 [5]: 9.18 nM
EC50 [6]: 5.56 nM
EC50 [7]: 8.16 nM
EC50 [8]: 7.18 nM
EC50 [9]: 11.3 nM
Activity [10]: Active
Activity [11]: Active
Activity [12]: Active
Activity [13]: Active
Activity [14]: >=50%
Activity [15]: Non-Toxic
inhibition in vivo at 5 mg/kg [16]: 100%
survival at 5 mg/kg [17]: 100%
inhibition in vivo at 10 mg/kg [18]: 100%
survival at 10 mg/kg [19]: 100%
inhibition in vivo at 30 mg/kg [20]: 100%
Time [21]: 4 days
survival at 30 mg/kg [22]: 100%
inhibition in vivo at 90 mg/kg [23]: 100%
Time [24]: 4 days
survival at 90 mg/kg [25]: 100%
